Assay results: ChEMBL document CHEMBL4715736, “Identification of anticancer agents based on the thieno[2,3-b]pyridine and 1H-pyrazole molecular scaffolds” (2016)

Tests used:
Format in all cases: functional
[1] = tested on: TK-10; assay: Growth inhibition of human TK-10 cells incubated for 48 hrs by sulforhodamine B assay
How it was run: (§1)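 NCI DTP 60-line human tumour panel. Dose-response curves were run only for ligands active in the initial 10 µM screen. GI50 (concentration giving 50% of maximal inhibition of proliferation) and TGI (concentration giving total growth inhibition) were derived from these curves.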

[2] = tested on: SNB-19; assay: Growth inhibition of human SNB-19 cells assessed as cell growth at 100 uM incubated for 48 hrs by sulforhodamine B assay relative to control; conditions: read-out: Activity
[3] = tested on: SK-MEL-5; assay: Growth inhibition of human SK-MEL-5 cells incubated for 48 hrs by sulforhodamine B assay; how it was run: as §1
[4] = tested on: SK-MEL-28; assay: Growth inhibition of human SK-MEL-28 cells incubated for 48 hrs by sulforhodamine B assay; how it was run: as §1
[5] = tested on: MOLT-4; assay: Growth inhibition of human MOLT-4 cells assessed as cell growth at 100 uM incubated for 48 hrs by sulforhodamine B assay relative to control; conditions: read-out: Activity
[6] = tested on: OVCAR-3; assay: Growth inhibition of human OVCAR-3 cells assessed as cell growth at 0.01 uM incubated for 48 hrs by sulforhodamine B assay relative to control; conditions: read-out: Activity
[7] = tested on: MDA-MB-231; assay: Growth inhibition of human MDA-MB-231 cells assessed as cell growth at 1 uM incubated for 48 hrs by sulforhodamine B assay relative to control; conditions: read-out: Activity
[8] = tested on: HCT-116; assay: Growth inhibition of human HCT-116 cells incubated for 48 hrs by sulforhodamine B assay
How it was run: (§2)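 NCI60 panel at the NCI Developmental Therapeutics Program. Only compounds active in the 10 µM screen went to dose-response testing. GI50, the concentration giving 50% of maximal inhibition of proliferation, and TGI, the concentration giving total growth inhibition, were derived from the dose-response curves.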

[9] = tested on: SK-MEL-2; assay: Growth inhibition of human SK-MEL-2 cells assessed as cell growth at 0.1 uM incubated for 48 hrs by sulforhodamine B assay relative to control; conditions: read-out: Activity
[10] = tested on: SF-268; assay: Growth inhibition of human SF-268 cells assessed as cell growth at 0.1 uM incubated for 48 hrs by sulforhodamine B assay relative to control; conditions: read-out: Activity
[11] = tested on: BT-549; assay: Growth inhibition of human BT-549 cells assessed as cell growth at 0.1 uM incubated for 48 hrs by sulforhodamine B assay relative to control; conditions: read-out: Activity
[12] = tested on: CAKI-1; assay: Growth inhibition of human CAKI-1 cells incubated for 48 hrs by sulforhodamine B assay; conditions: for CC50: read-out: LC50 (the source's name)
How it was run: (§3)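 NCI Developmental Therapeutics Program NCI60 panel. Compounds that were active in the 10 µM one-dose screen went on to dose–response testing. Growth at each concentration is expressed relative to untreated control (100%). GI50 (concentration giving 50% of maximal inhibition of proliferation) and TGI (concentration giving total growth inhibition) were derived from the curves.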

[13] = tested on: SW-620; assay: Growth inhibition of human SW-620 cells assessed as cell growth at 1 uM incubated for 48 hrs by sulforhodamine B assay relative to control; conditions: read-out: Activity
[14] = tested on: NCI-H322M; assay: Growth inhibition of human NCI-H322M cells assessed as cell growth at 0.01 uM incubated for 48 hrs by sulforhodamine B assay relative to control; conditions: read-out: Activity
[15] = tested on: K562; assay: Growth inhibition of human K562 cells assessed as cell growth at 100 uM incubated for 48 hrs by sulforhodamine B assay relative to control; conditions: read-out: Activity
[16] = tested on: HCC 2998; assay: Growth inhibition of human HCC 2998 cells assessed as cell growth at 1 uM incubated for 48 hrs by sulforhodamine B assay relative to control; conditions: read-out: Activity; how it was run: as §3
[17] = tested on: HCC 2998; assay: Growth inhibition of human HCC 2998 cells assessed as cell growth at 0.1 uM incubated for 48 hrs by sulforhodamine B assay relative to control; conditions: read-out: Activity; how it was run: as §3
[18] = tested on: U-251; assay: Growth inhibition of human U-251 cells incubated for 48 hrs by sulforhodamine B assay; how it was run: as §1
[19] = tested on: MDA-MB-435; assay: Growth inhibition of human MDA-MB-435 cells assessed as cell growth at 100 uM incubated for 48 hrs by sulforhodamine B assay relative to control; conditions: read-out: Activity
[20] = tested on: KM12; assay: Growth inhibition of human KM12 cells incubated for 48 hrs by sulforhodamine B assay; how it was run: as §2
[21] = tested on: BT-549; assay: Growth inhibition of human BT-549 cells incubated for 48 hrs by sulforhodamine B assay; how it was run: as §3
[22] = tested on: TK-10; assay: Growth inhibition of human TK-10 cells assessed as cell growth at 100 uM incubated for 48 hrs by sulforhodamine B assay relative to control; conditions: read-out: Activity
[23] = tested on: A549; assay: Growth inhibition of human A549/ATCC cells assessed as cell growth at 100 uM incubated for 48 hrs by sulforhodamine B assay relative to control; conditions: read-out: Activity; how it was run: as §3
[24] = tested on: T47D; assay: Growth inhibition of human T47D cells assessed as cell growth at 0.01 uM incubated for 48 hrs by sulforhodamine B assay relative to control; conditions: read-out: Activity
[25] = tested on: Malme-3M; assay: Growth inhibition of human Malme-3M cells assessed as cell growth at 100 uM incubated for 48 hrs by sulforhodamine B assay relative to control; conditions: read-out: Activity
[26] = tested on: RXF 393; assay: Growth inhibition of human RXF 393 cells assessed as cell growth at 1 uM incubated for 48 hrs by sulforhodamine B assay relative to control; conditions: read-out: Activity
[27] = tested on: SW-620; assay: Growth inhibition of human SW-620 cells assessed as cell growth at 0.1 uM incubated for 48 hrs by sulforhodamine B assay relative to control; conditions: read-out: Activity
[28] = tested on: IGROV-1; assay: Growth inhibition of human IGROV-1 cells assessed as cell growth at 1 uM incubated for 48 hrs by sulforhodamine B assay relative to control; conditions: read-out: Activity
[29] = tested on: NCI-H226; assay: Growth inhibition of human NCI-H226 cells assessed as cell growth at 100 uM incubated for 48 hrs by sulforhodamine B assay relative to control; conditions: read-out: Activity
[30] = tested on: DU-145; assay: Growth inhibition of human DU-145 cells assessed as cell growth at 1 uM incubated for 48 hrs by sulforhodamine B assay relative to control; conditions: read-out: Activity; how it was run: as §3
[31] = tested on: LOX IMVI; assay: Growth inhibition of human LOX IMVI cells assessed as cell growth at 100 uM incubated for 48 hrs by sulforhodamine B assay relative to control; conditions: read-out: Activity
[32] = tested on: U-251; assay: Growth inhibition of human U-251 cells assessed as cell growth at 0.1 uM incubated for 48 hrs by sulforhodamine B assay relative to control; conditions: read-out: Activity
[33] = tested on: HCT-116; assay: Growth inhibition of human HCT-116 cells assessed as cell growth at 1 uM incubated for 48 hrs by sulforhodamine B assay relative to control; conditions: read-out: Activity
[34] = tested on: OVCAR-8; assay: Growth inhibition of human OVCAR-8 cells assessed as cell growth at 1 uM incubated for 48 hrs by sulforhodamine B assay relative to control; conditions: read-out: Activity
[35] = tested on: NCI-H23; assay: Growth inhibition of human NCI-H23 cells assessed as cell growth at 0.01 uM incubated for 48 hrs by sulforhodamine B assay relative to control; conditions: read-out: Activity
[36] = read-out: LC50 (the source's name)

Cc1ccc(NC(=O)c2sc3nc4c(cc3c2N)C(=O)CCC4)cc1C
TGI [1]: > 100 µM
CC50 [1, 36]: > 100 µM
growth at 100 µM [2]: 29%
GI50 [3]: 0.376 µM
LC50 [3]: ≥ 100 µM
TGI [3]: 16.4 µM
GI50 [4]: 1.51 µM
LC50 [4]: > 100 µM
TGI [4]: > 100 µM
growth at 100 µM [5]: -6%
growth at 0.01 µM [6]: 102%
growth at 1 µM [7]: 56%
GI50 [8]: 0.527 µM
LC50 (concentration killing 50% of cells) [8]: > 100 µM
TGI [8]: > 100 µM
growth at 0.1 µM [9]: 90%
growth at 0.1 µM [10]: 94%
growth at 0.1 µM [11]: 108%
TGI [12]: > 100 µM
CC50 [12]: > 100 µM
growth at 1 µM [13]: 19%
growth at 0.01 µM [14]: 93%
growth at 100 µM [15]: -4%
growth at 1 µM [16]: 57%
growth at 0.1 µM [17]: 93%
GI50 [18]: 0.68 µM
LC50 (concentration killing 50% of cells) [18]: > 100 µM
TGI [18]: ≥ 100 µM
growth at 100 µM [19]: -46%
GI50 [20]: 0.479 µM
LC50 [20]: > 100 µM
TGI [20]: > 100 µM
TGI [21]: > 100 µM
CC50 [21, 36]: > 100 µM
growth at 100 µM [22]: 47%
growth at 100 µM [23]: 13%
growth at 0.01 µM [24]: 98%
growth at 100 µM [25]: 28%
growth at 1 µM [26]: -11%
growth at 0.1 µM [27]: 95%
growth at 1 µM [28]: 51%
growth at 100 µM [29]: 36%
growth at 1 µM [30]: 35%
growth at 100 µM [31]: 20%
growth at 0.1 µM [32]: 92%
growth at 1 µM [33]: 33%
growth at 1 µM [34]: 68%

CCc1cccc(C)c1NC(=O)c1sc2nc3c(cc2c1N)C(=O)CCC3
growth at 100 µM [2]: 34%
GI50 [3]: 0.294 µM
LC50 [3]: 39 µM
TGI [3]: 151 µM
GI50 [4]: 0.133 µM
LC50 [4]: > 100 µM
TGI [4]: > 100 µM
growth at 100 µM [5]: -9%
growth at 0.01 µM [6]: 101%
growth at 1 µM [7]: 51%
GI50 [8]: 0.471 µM
LC50 (concentration killing 50% of cells) [8]: > 100 µM
TGI [8]: > 100 µM
growth at 0.1 µM [10]: 96%
GI50 [12]: 0.511 µM
TGI [12]: > 100 µM
CC50 [12]: > 100 µM
growth at 1 µM [13]: 17%
growth at 0.01 µM [14]: 91%
growth at 100 µM [15]: -52%
growth at 1 µM [16]: 55%
growth at 0.1 µM [17]: 100%
GI50 [18]: 0.57 µM
LC50 (concentration killing 50% of cells) [18]: > 100 µM
TGI [18]: > 100 µM
growth at 100 µM [19]: -13%
GI50 [20]: 0.413 µM
LC50 [20]: > 100 µM
TGI [20]: > 100 µM
growth at 100 µM [23]: 6%
growth at 0.01 µM [24]: 97%
growth at 100 µM [25]: -1%
growth at 1 µM [26]: -12%
growth at 0.1 µM [27]: 91%
growth at 0.01 µM [35]: 99%
growth at 1 µM [28]: 59%
growth at 100 µM [29]: 8%
growth at 1 µM [30]: 21%
growth at 100 µM [31]: 8%
growth at 0.1 µM [32]: 90%
growth at 1 µM [33]: 28%
growth at 1 µM [34]: 62%
